The source of these data is PMC7127107 (Bioorganic & Medicinal Chemistry, 2013).

Data set [1] in a line: Cytotoxicity in Vero cells. It counts as cell-based. To be noted: African green monkey. The essentials:
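Vero cells were seeded at 1 × 10^5 cells/well and grown for 48 h. They were then exposed for 72 h to twofold serial dilutions of test compound (5–600 μg/mL or μM). MTT was added for 4 h at 37 °C, and formazan was dissolved in 0.04 M HCl–isopropanol. Absorbance was read at 540 nm minus 655 nm background. CC50 came from regression analysis; experiments were run three times.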

Data set [2] relates to PEDV SM98 strain. The data set is described as follows: Simultaneous-treatment antiviral assay. It counts as cell-based, porcine epidemic diarrhea virus. Conditions: for IC50: Porcine epidemic diarrhea virus, Vero, read-out: Simultaneous-treatment IC50; for selectivity ratio at 72 h: African green monkey, Vero cells infected with PEDV SM98 strain. The method in brief: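 Test compound at various concentrations was premixed with PEDV SM98 (MOI 0.01) for 1 h at 4 °C. The mixture was put on near-confluent Vero monolayers (1 × 10^5 cells/well) for 1 h with occasional rocking, then replaced with fresh medium; triplicate wells. After 72 h, MTT was read (4 h, 37 °C; A540 minus 655 nm). IC50 came from regression analysis, and SI = CC50/IC50.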

For data set [3], the system named is PEDV SM98 strain. Nature of the data set: Post-treatment antiviral assay. To be noted: for IC50: Porcine epidemic diarrhea virus, Vero, read-out: Post-treatment IC50. It counts as cell-based, porcine epidemic diarrhea virus. The method in brief:
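Near-confluent Vero monolayers (1 × 10^5 cells/well) were infected with PEDV SM98 at MOI 0.01 for 1 h with occasional rocking. Inoculum was replaced by EMEM containing test compound (1–200 μM), in triplicate. After 72 h, viability was read by MTT (4 h, 37 °C; A540 minus 655 nm). IC50 came from regression analysis, and SI = CC50/IC50.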

The test system of data set [4] is PEDV (SM98 strain). Nature of the data set: Hemagglutination inhibition. It counts as cell-based, porcine epidemic diarrhea virus. To be noted: 4 HAU PEDV, rabbit RBCs, 1 h room temperature. The essentials:
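PEDV at 4 HAU was mixed with an equal volume of twofold serial dilutions of test compound in PBS (pH 7.4), with PBS alone as negative control, for 1 h at 4 °C. The mixture was combined with an equal volume of 1% rabbit RBC suspension and incubated 1 h at room temperature. Experiments were run three times.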

For data set [5], the system named is PEDV. Nature of the data set: Quantitative real-time RT-PCR of intracellular viral RNA. It counts as cell-based, porcine epidemic diarrhea virus. For orientation: In qPCR the cycle at which signal appears reflects the starting amount.
The test system of data set [6] is PEDV. Nature of the data set: Western blot of viral spike. It counts as cell-based, porcine epidemic diarrhea virus. The essentials: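 Vero cells at about 90% confluence were infected with PEDV at MOI 0.01 for 1 h, then cultured with 30 μM test compound or 0.5% DMSO. Cells were harvested at 6, 12, 18 and 24 h and lysed, and proteins were separated on Bis–Tris gels and blotted to nitrocellulose. Blots were probed with anti-S antibody (12 h, 4 °C) and HRP secondary, then developed by chemiluminescence; GAPDH served as loading control.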

For data set [7], the system named is PEDV (SM98 strain). Nature of the data set: Confocal immunofluorescence imaging of PEDV-infected Vero cells. It counts as cell-based, porcine epidemic diarrhea virus. Conditions: 30 μM, 24 h.

In general, CC50 refers to the concentration that lowers cell viability or growth by half. A word on the IC50: it is the concentration at which inhibition is half-maximal. As to `Oc1cc(O)cc(O)c1` [Compound 1, phloroglucinol], in data set [1], it took 374 ± 4 µM to reach half-maximal cytotoxicity (CC50 at 72 h). Besides, the IC50 in data set [2] and in data set [3] was above 200 µM throughout. For the same compound, the “Simultaneous-treatment IC50” value in data set [2] (mixed with virus 0.01 MOI 1 h at 4 °C, Vero cells, 72 h) was “did not show significant inhibitory effects”.
In data set [1], `Oc1cc(O)cc(Oc2c(O)cc(O)c3c2Oc2c(O)cc(O)cc2O3)c1` [Compound 2, eckol] showed a CC50 at 72 h of 388.3 ± 2.6 µM. Moreover, in data set [2], the selectivity ratio at 72 h was 17.2 and the IC50 was found to be 22.5 ± 2.2 µM. Moreover, the IC50 in data set [3] was above 200 µM. Besides, the “Minimum concentration that completely inhibited viral hemagglutination” value in data set [4] (listed as eckol (2)) is 3.8 to 5.4 µM.
`Oc1cc(O)cc(Oc2c(O)cc(O)c3c2Oc2c(O)cc(Oc4c(O)cc(Oc5c(O)cc(O)c6c5Oc5c(O)cc(O)cc5O6)cc4O)cc2O3)c1` [Compound 5, dieckol] returned a CC50 at 72 h in data set [1] of 490.6 ± 1.6 µM. The selectivity ratio at 72 h in data set [2] stood at 29.5; in data set [3] (African green monkey, Vero cells infected with PEDV SM98 strain), 33.6. The IC50 in data set [2] was 16.6 ± 3 µM; in data set [3], 14.6 ± 1.3 µM. Further, the “Minimum concentration that completely inhibited viral hemagglutination” value in data set [4] (listed as dieckol (5)) is 3.8 to 5.4 µM. Also, the “Viral RNA levels, early stage” value in data set [5] (30 μM, 6 and 12 h after infection) is “largely unchanged”. The “Viral RNA levels, late stage” value in data set [5] (30 μM, 18 and 24 h after infection, vs untreated/infected cells (0.5% DMSO)) is “markedly decreased”. For the same compound, the “Viral RNA levels relative to vehicle-treated cells” value in data set [5] (50 μM, 24 h after infection, ORF3 gene normalized to GAPDH) is listed as 30–40%. Moreover, the “Effect on viral RNA levels” value in data set [5] (5–50 μM, 24 h after infection) was “significantly reduced viral RNA levels in dose-dependent manner”. For the same compound, the “Synthesis of viral proteins, late stage” value in data set [6] (30 μM, 18 and 24 h) was “strongly inhibited”. Further, the “Synthesis of viral proteins (S protein)” value in data set [6] (5–50 μM, 24 h post-infection) is listed as “inhibited the synthesis of viral proteins”. The “Number of fluorescence-positive, PEDV-infected cells” value in data set [7] was “reduced the number of fluorescence-positive, PEDV-infected cells”.
